Measurements: ChEMBL document CHEMBL3421557, “Sesamol reduces the atherogenicity of electronegative L5 LDL in vivo and in vitro” (J Nat Prod, 2015)
Activity calls are given as the source filed them.

What was measured:
Homo sapiens [1] = organism: Homo sapiens; assay: Induction of Akt phosphorylation in HAEC at 3 uM measured at 30 mins by Western blot analysis in presence of wortmannin and Akt inhibitor
Outline: (§1)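 HAECs pretreated 30 min with vehicle (0.1% DMSO), 20 nM wortmannin or 2 nM Akt inhibitor, then ± 3 µM agent for 30 min. p-Akt and p-eNOS were immunoblotted and normalized to β-actin relative to vehicle control. Densitometry, n = 4 independent experiments, mean ± SD, t-test.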

Homo sapiens [2] = organism: Homo sapiens; assay: Induction of Akt phosphorylation in HAEC at 3 uM after 10 to 30 mins by Western blot analysis
Outline: (§2)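 HAECs treated with 3 µM agent or vehicle (0.1% DMSO) for 10, 30, 60, 120 and 240 min. Lysates were immunoblotted for p-eNOS and p-Akt, normalized to total eNOS or Akt relative to vehicle control. Densitometry, 4 independent experiments, mean ± SD, Student's t-test.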

Syrian golden hamster [3] = assay: Antiatherogenic activity in high-fat diet fed Syrian hamster assessed as decrease in plasma very-low-density lipoprotein cholesterol level at 50 to 100 mg/kg, po administered for 16 weeks by automated analyzer relative to high-fat diet fed control; type: functional, organism-based; settings: Mesocricetus auratus
Outline: (§3)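 High-fat-diet hamsters gavaged 50 or 100 mg/kg in 0.5% CMC for 16 weeks (n = 8/group); chow and HFD controls received vehicle. Serum from fasted blood (3000g, 10 min) was assayed for TC, TG, VLDL-C, LDL-C and HDL-C with enzymatic kits on an automated analyzer. Mean ± SD, Student's t-test versus HFD group.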

[4] = molecular target: MAP kinase p38 (Homo sapiens) (UniProt O15264+Q15759+Q16539+P53778); assay: Activation of PI3K/Akt/eNOS signaling in HAEC assessed as inhibition of L5-induced p38 MAPK phosphorylation preincubated for 30 mins followed by L5 induction measured after 120 mins by Western blot analysis in presence of PI3K inhibitor wortmannin, Akt inhibitor, eNOS inhibitor L-NAME; type: protein assay
Outline: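 HAECs pretreated 30 min with vehicle (0.1% DMSO), wortmannin (20 nM), Akt inhibitor (2 nM) or L-NAME (0.1 mM), then ± agent (0.3, 1 or 3 µM) 30 min, then L5 (50 µg/mL) 120 min. Phospho-p38 MAPK immunoblot normalized to total p38 MAPK relative to vehicle control. Densitometry, 4 independent experiments, mean ± SD, t-test.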

Syrian golden hamster [5] = assay: Antiatherogenic activity in high-fat diet fed Syrian hamster assessed as reduction of atherosclerotic lesions size in aortic arch at 50 mg/kg, po administered for 16 weeks by oil red o staining-based assay relative to high-fat diet fed control; type: functional, Mesocricetus auratus; design: scale not given: the % may be the effect or the level left
Outline: (§4)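 High-fat-diet hamsters gavaged 50 or 100 mg/kg in 0.5% CMC for 16 weeks (n = 8/group). Aorta from root to mid-descending thoracic segment was fixed in 4% PFA and stained with 0.6% Oil Red O in 60% isopropanol for 30 min. Plaque area was taken as a ratio of total luminal area from stereoscope en face images. Mean ± SD, t-test.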

Syrian golden hamster [6] = assay: Antiatherogenic activity in high-fat diet fed po dosed Syrian hamster assessed as decrease in plasma L5 level administered for 16 weeks by fast protein liquid chromatographic analysis; type: functional, organism-based; settings: Mesocricetus auratus
Syrian golden hamster [7] = assay: Antiatherogenic activity in high-fat diet fed po dosed Syrian hamster assessed as decrease in total LDL electronegativity administered for 16 weeks by agarose gel electrophoresis; type: functional, organism-based; settings: Mesocricetus auratus
Outline: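 Total LDL from hamsters fed 16 weeks as chow, HFD, or HFD plus 50 or 100 mg/kg by gavage in 0.5% CMC. LDL isolated by KBr ultracentrifugation with EDTA and nitrogen protection. Samples of 2.5 µg run on 0.7% agarose (90 mM Tris/90 mM boric acid, pH 8.2) at 100 V for 1.4 h to assess electronegativity.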

Syrian golden hamster [8] = assay: Antiatherogenic activity in high-fat diet fed Syrian hamster assessed as downregulation of active caspase-3 expression in aorta at 50 to 100 mg/kg, po administered for 16 weeks by immunohistochemical analysis; type: functional, organism-based; settings: Mesocricetus auratus
[9] = molecular target: T1, Nitric oxide synthase 3 (Homo sapiens) (UniProt P29474); assay: Induction of eNOS phosphorylation in HAEC at 3 uM measured at 30 mins by Western blot analysis in presence of wortmannin and Akt inhibitor; outline: as §1
T1 sequence (whole entry): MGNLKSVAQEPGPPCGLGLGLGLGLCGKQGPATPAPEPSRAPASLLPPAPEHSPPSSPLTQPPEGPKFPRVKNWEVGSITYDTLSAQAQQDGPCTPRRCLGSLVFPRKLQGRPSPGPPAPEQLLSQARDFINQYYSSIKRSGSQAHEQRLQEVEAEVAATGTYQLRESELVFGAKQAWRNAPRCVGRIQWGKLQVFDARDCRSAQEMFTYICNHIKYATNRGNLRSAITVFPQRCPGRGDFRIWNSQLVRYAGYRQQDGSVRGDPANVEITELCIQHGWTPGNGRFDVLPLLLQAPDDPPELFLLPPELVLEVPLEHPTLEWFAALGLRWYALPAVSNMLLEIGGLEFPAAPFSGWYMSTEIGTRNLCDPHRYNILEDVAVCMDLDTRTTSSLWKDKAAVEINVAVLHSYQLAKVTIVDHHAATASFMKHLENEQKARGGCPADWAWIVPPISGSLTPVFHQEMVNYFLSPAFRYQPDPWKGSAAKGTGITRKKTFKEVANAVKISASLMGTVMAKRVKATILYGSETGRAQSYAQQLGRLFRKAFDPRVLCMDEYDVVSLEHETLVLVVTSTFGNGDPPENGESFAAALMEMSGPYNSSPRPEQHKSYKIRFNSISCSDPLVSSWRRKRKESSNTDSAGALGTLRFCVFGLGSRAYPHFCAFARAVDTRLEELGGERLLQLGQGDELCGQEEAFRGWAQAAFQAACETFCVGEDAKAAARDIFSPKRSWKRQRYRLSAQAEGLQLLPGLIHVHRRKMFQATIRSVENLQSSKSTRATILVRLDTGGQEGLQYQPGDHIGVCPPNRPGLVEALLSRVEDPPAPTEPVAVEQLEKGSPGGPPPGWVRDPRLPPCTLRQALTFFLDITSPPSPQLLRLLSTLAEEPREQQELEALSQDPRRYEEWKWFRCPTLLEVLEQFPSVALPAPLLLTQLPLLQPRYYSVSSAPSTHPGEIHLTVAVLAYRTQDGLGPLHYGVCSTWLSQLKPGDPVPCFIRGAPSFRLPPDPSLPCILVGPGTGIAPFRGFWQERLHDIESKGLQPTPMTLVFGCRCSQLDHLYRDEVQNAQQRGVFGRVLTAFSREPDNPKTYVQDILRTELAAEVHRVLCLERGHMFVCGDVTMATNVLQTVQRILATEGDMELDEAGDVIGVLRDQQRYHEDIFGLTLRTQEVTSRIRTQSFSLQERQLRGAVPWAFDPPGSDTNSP

Homo sapiens [10] = organism: Homo sapiens; assay: Inhibition of L5-induced apoptosis in HAEC preincubated for 30 mins followed by L5 induction measured after 24 hrs by Hoechst 33342 and calcein-AM staining-based fluorescence microscopic analysis; type: functional
Outline: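 Subconfluent HAECs pretreated 30 min with vehicle (0.1% DMSO) or agent (0.3, 1, 3 µM), then ± L5 (50 µg/mL; L1 as negative control) for 24 h. Cells stained 10 min with 1 µM Hoechst 33342 plus calcein-AM and imaged by epifluorescence. Condensed or fragmented nuclei were scored as apoptotic; percentage of apoptotic cells from 6 samples, mean ± SD, t-test.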

Syrian golden hamster [11] = assay: Antiatherogenic activity in high-fat diet fed Syrian hamster assessed as decrease in plasma trigylceride level at 50 to 100 mg/kg, po administered for 16 weeks by automated analyzer relative to high-fat diet fed control; type: functional, organism-based; settings: Mesocricetus auratus; outline: as §3
Syrian golden hamster [12] = assay: Antiatherogenic activity in high-fat diet fed Syrian hamster assessed as decrease in plasma total cholesterol level at 50 to 100 mg/kg, po administered for 16 weeks by automated analyzer relative to high-fat diet fed control; type: functional, organism-based; settings: Mesocricetus auratus; outline: as §3
Homo sapiens [13] = organism: Homo sapiens; assay: Activation of PI3K/Akt/eNOS signaling in HAEC assessed as inhibition of L5-induced caspase-3 activation preincubated for 30 mins followed by L5 induction measured after 24 hrs by Western blot analysis in presence of PI3K inhibitor wortmannin, Akt inhibitor, eNOS inhibitor L-NAME
Outline: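 Primary HAECs (passage 3–4, 2% FBS complete medium) pretreated 30 min with vehicle (0.1% DMSO) or L-NAME (0.1 mM), then 3 µM test agent 30 min, then ± L5 (50 µg/mL) 24 h. Active caspase-3 measured by immunoblot on 50 µg lysate, normalized to β-actin relative to vehicle control. Densitometry, n = 4, mean ± SD, Student's t-test.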

Syrian golden hamster [14] = assay: Antiatherogenic activity in high-fat diet fed Syrian hamster assessed as reduction of atherosclerotic lesions size in aortic arch at 100 mg/kg, po administered for 16 weeks by oil red o staining-based assay relative to high-fat diet fed control; type: functional, Mesocricetus auratus; design: scale not given: the % may be the effect or the level left; outline: as §4
Syrian golden hamster [15] = assay: Toxicity in high-fat diet fed Syrian hamster assessed as mortality at 50 to 100 mg/kg, po administered for 16 weeks measured over 22 weeks; type: organism-based, Mesocricetus auratus; design: dose 50-100 mg/kg, route oral; settings: in vivo, 3696 h
Syrian golden hamster [16] = assay: Antiatherogenic activity in high-fat diet fed Syrian hamster assessed as decrease in plasma L5 level at 50 mg/kg, po administered for 16 weeks by fast protein liquid chromatographic analysis (reference value: 13.7%); type: functional, Mesocricetus auratus; design: scale not given: the % may be the effect or the level left
Homo sapiens [17] = organism: Homo sapiens; assay: Reversal of L5-induced Akt dephosphorylation in HAEC at 3 uM preincubated for 30 mins followed by L5 induction measured after 24 hrs by Western blot analysis
Outline: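 HAECs pretreated 30 min with vehicle (0.1% DMSO) or 3 µM agent, then ± L5 (50 µg/mL) for 24 h. p-Akt immunoblot normalized to β-actin relative to vehicle control. Densitometry, 4 independent experiments, mean ± SD, Student's t-test.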

[18] = molecular target: Oxidized low-density lipoprotein receptor 1 (Homo sapiens) (UniProt P78380); assay: Inhibition of LOX1-induced DiI-L5 endocytosis in HAEC at 3 uM preincubated for 30 mins followed by DiI-L5 treatment measured after 8 hrs by fluorescence microscopic analysis
Outline: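 L5 labeled with DiI (1 mg/mL L5 with 80 µM DiI, 37 °C overnight), re-isolated by ultracentrifugation and dialyzed. HAECs were pretreated ± 3 µM agent for 30 min, then given DiI-L5 (50 µg/mL) for 8 h. Internalization was imaged by fluorescence microscopy with Hoechst nuclear counterstain.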

Syrian golden hamster [19] = assay: Antiatherogenic activity in high-fat diet fed Syrian hamster assessed as decrease in plasma L5 level at 100 mg/kg, po administered for 16 weeks by fast protein liquid chromatographic analysis (reference value: 13.7%); type: functional, Mesocricetus auratus; design: scale not given: the % may be the effect or the level left
Homo sapiens [20] = organism: Homo sapiens; assay: Inhibition of L5-induced LOX1 expression in HAEC at 0.3 to 3 uM by immunoblot analysis; type: functional
Outline: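 HAECs exposed to agent at the indicated concentrations with L5 (50 µg/mL). LOX-1 immunoblot on lysates, normalized to β-actin relative to untreated control. Densitometry from 4 independent experiments, mean ± SD, Student's t-test.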

[21] = molecular target: T1, Nitric oxide synthase 3 (Homo sapiens); assay: Induction of eNOS phosphorylation in HAEC at 3 uM after 60 to 240 mins by Western blot analysis; outline: as §2
Syrian golden hamster [22] = assay: Antiatherogenic activity in high-fat diet fed Syrian hamster assessed as decrease in plasma low-density lipoprotein cholesterol level at 50 to 100 mg/kg, po administered for 16 weeks by automated analyzer relative to high-fat diet fed control; type: functional, organism-based; settings: Mesocricetus auratus; outline: as §3
Homo sapiens [23] = organism: Homo sapiens; assay: Induction of Akt phosphorylation in HAEC at 3 uM after 60 to 240 mins by Western blot analysis; outline: as §2
Syrian golden hamster [24] = assay: Toxicity in high-fat diet fed Syrian hamster assessed as change in body weight at 50 to 100 mg/kg, po administered for 16 weeks measured over 22 weeks; type: organism-based, Mesocricetus auratus; design: dose 50-100 mg/kg, route oral; settings: in vivo, 3696 h
[25] = molecular target: T1, Nitric oxide synthase 3 (Homo sapiens); assay: Induction of eNOS phosphorylation in HAEC at 3 uM after 10 to 30 mins by Western blot analysis; outline: as §2
[26] = molecular target: Oxidized low-density lipoprotein receptor 1 (Homo sapiens) (UniProt P78380); assay: Inhibition of L5-activated LOX1-induced p38 MAPK phosphorylation in HAEC preincubated for 30 mins followed by L5 induction measured after 120 mins by Western blot analysis
Outline: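 HAECs pretreated 30 min with TS92 anti-LOX-1 antibody (10 µg/mL), SB203580 (2 µM) or vehicle, then ± L5 or L1 control (50 µg/mL) for 120 min. Phospho-p38 immunoblot normalized to total p38. Densitometry, 4 experiments, mean ± SD.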

Homo sapiens [27] = organism: Homo sapiens; assay: Inhibition of L5-induced caspase-3 activation in HAEC preincubated for 30 mins followed by L5 induction measured after 24 hrs by immunoblot analysis; type: functional
Outline: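 HAECs pretreated 30 min with vehicle (0.1% DMSO) or agent (0.3–3 µM), then ± L5 (50 µg/mL) 24 h. Cleaved caspase-3 immunoblot normalized to β-actin relative to vehicle control. Densitometry, n = 4, mean ± SD, Student's t-test.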

Oc1ccc2c(c1)OCO2
5.7%: Activity (Syrian golden hamster [19])
47.3%: Activity (Syrian golden hamster [14])
9.5%: Activity (Syrian golden hamster [16])
inactive: Activity (Homo sapiens [1]) | inhibition [4] | Activity [9] | inhibition (Homo sapiens [13]) | Activity [21] | Activity (Homo sapiens [23])
Non-toxic: Activity (Syrian golden hamster [15]) | Activity (Syrian golden hamster [24])
31.5%: Activity (Syrian golden hamster [5])
active: Activity (Homo sapiens [2]) | Activity (Syrian golden hamster [3]) | Activity (Syrian golden hamster [6]) Dose-dependent effect | Activity (Syrian golden hamster [7]) Dose-dependent effect | Activity (Syrian golden hamster [8]) | inhibition (Homo sapiens [10]) Dose-dependent effect | Activity (Syrian golden hamster [11]) | Activity (Syrian golden hamster [12]) | Activity (Homo sapiens [17]) | inhibition [18] | inhibition (Homo sapiens [20]) | Activity (Syrian golden hamster [22]) | Activity [25] | inhibition [26] Dose-dependent effect | inhibition (Homo sapiens [27]) Dose-dependent effect
